# Sampled rows, rich in hits. Any-hit rate of the full collection: about 9.2%.
# H69AR inhibit = blocks growth of human H69AR lung tumor cells; viability, % at 10 µM; AID 598; H69AR lung tumor viability, ATP luminescence, 72 h; active compounds read low; 6% of 85,000 active;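 active = viability at or below 40%; inactive = viability above 40%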;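 note: multidrug resistant small cell line overexpressing MRP-1 efflux transporter; 100% = mean luminescence of untreated control wells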
# ERa SRC1 pot = enhances coactivator binding to human estrogen receptor alpha. P03372. TR-FRET ERalpha-LBD/SRC-Cy5 coactivator binding, 2 h; 100 = basal binding, no effect. coactivator binding (% of control), % at 25.6 µM. 1.3% of 86,000 active. AID 639; in the data active = activity above about 200%;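 note: binding measured in presence of low estradiol as agonist stimulus; 0% = peptide alone without receptor and 100% = receptor with peptide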
# ERa coact inh = blocks coactivator binding to human estrogen receptor alpha; inhibition, % at 25.6 µM; AID 629; P03372; 1.7% of 86,000 active; TR-FRET ER-alpha LBD / SRC-1 peptide, estradiol-bound; in the data active = inhibition above about 50%;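 note: 0% = receptor plus peptide control and 100% = peptide only without receptor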
# HUVEC inhibit = inhibitors of human endothelial cell proliferation; HUVEC proliferation, CellTiter-Glo luminescence, 72 h; active compounds read low; viability, % at 10 µM (by protocol); 1.1% of 86,000 active; AID 648;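 active = viability at or below 30%; inactive = viability above 30%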;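 note: 100% = median luminescence of DMSO-only cell control wells on each plate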
# ERb coact inh = ER-beta (human) coactivator binding inhibition; Q92731; TR-FRET ER-beta LBD / SRC1-Cy5 peptide binding; receptor agonist-loaded with 1 µM estradiol; inhibition, % at 25.6 µM; 1.3% of 86,000 active;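 active = compounds whose percent inhibition of the receptor-coactivator binding signal exceeds about 50% in the single-dose screen, limit read from the data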;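 note: 0% = receptor plus peptide wells without compound and 100% = peptide-only wells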
# Target sequence (Q92731 whole entry, looked up, the tested form may be a part): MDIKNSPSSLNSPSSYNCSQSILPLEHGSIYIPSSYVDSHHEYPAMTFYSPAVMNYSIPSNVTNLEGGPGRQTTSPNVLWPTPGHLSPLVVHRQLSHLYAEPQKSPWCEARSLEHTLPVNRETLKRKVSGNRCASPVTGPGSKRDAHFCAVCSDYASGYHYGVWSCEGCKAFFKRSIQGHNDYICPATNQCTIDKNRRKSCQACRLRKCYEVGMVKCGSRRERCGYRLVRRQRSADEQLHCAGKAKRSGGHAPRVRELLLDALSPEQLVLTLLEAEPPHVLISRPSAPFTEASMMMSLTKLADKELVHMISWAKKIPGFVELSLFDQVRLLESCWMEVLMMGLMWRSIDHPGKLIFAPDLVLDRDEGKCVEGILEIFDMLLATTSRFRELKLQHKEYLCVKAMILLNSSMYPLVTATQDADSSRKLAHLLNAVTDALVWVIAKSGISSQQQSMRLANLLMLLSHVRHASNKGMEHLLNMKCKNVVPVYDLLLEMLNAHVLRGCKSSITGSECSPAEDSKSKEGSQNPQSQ
# Fibroblast inh = blocks proliferation of human lung fibroblasts; LL 47 human lung fibroblast viability, ATP luminescence; active compounds read low; viability, % at 10 µM; 1.1% of 85,000 active;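 active = viability at or below 50% in the single dose screen; inactive = viability above 50%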;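 note: compound exposure lasted 72 h before the ATP readout; 100% = median luminescence of untreated cell-only wells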
#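 Test system: LL 47 human lung fibroblasts / Incubation: 72 h compound exposure at 37 °C after overnight plating / Technique: luminescent ATP detection, CellTiter-Glo / Compound dosing: 0.1% DMSO in all compound wells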
# Active calls of the source: *; . = no result shown; [ ] = dose if it differs, or a comment.
SMILES,H69AR inhibit,ERa SRC1 pot,ERa coact inh,HUVEC inhibit,ERb coact inh,Fibroblast inh
CN1CCN(c2ccccc2NC(=O)c2ccc(-c3ccc(Cl)cc3Cl)o2)CC1,32*,136,7,5.8*,7,94
CCOC(=O)CSc1nnc(-c2ccc(OC)cc2OC)o1,93,104,10,88,10,88
CC(=O)CCN1CCOCC1,29*,106,-3,96,-4,90
CN(C)c1nc(N)nc(Cn2ccnc2)n1,81,111,-4,82,-6,93
CCCCC(c1nnnn1CCOC)N1CCN(C)CC1 (configuration not stated),92,119,-5,100,-13,106
CCOc1ccc(CSC2=NCCN2)cc1Cl,78,136,0,78,-3,80
Cc1nn(-c2ccc(Cl)cc2)c2[nH]c(=O)c(CNCc3ccc4c(c3)OCO4)cc12,32*,93,-1,82,4,88
COc1ccc(NC(=O)CSc2nc3c(cc2C#N)CN(C)CC3)cc1,88,34,93*[fluorescence artefact?],91,56*,102
COc1ccc(-n2c(SCC(=O)N3CCCC3)nc3c([nH]c4ccccc43)c2=O)cc1,78,124,87*,82,60*[fluorescence artefact?],93
CC(=O)c1c(COC(=O)c2cccnc2)nc2ccccc2[n+]1[O-],95,52,65*[fluorescence artefact?],100,57*[fluorescence artefact?],98
Cc1cccc(OCC(O)Cn2c(=N)n(CCN3CCCCC3)c3ccccc32)c1 (configuration not stated),5.5*,112,-12,51,-9,69
Cc1cccc(C(=O)N=c2c(C#N)cc3c(=O)n4cccc(C)c4nc3n2Cc2ccco2)c1,79,150,30,72,30,84
CC(=O)Nc1ccccc1-c1nc2ccc(C(=O)N3CCN(c4cccc(C)c4)C(C)C3)cc2[nH]c1=O (configuration not stated),78,108,-13,91,1,100
CC1C=Cc2ccccc2N1C(=O)c1ccccc1 (configuration not stated),87,109,-8,98,-10,91
COc1c(Br)cc(Br)cc1C(=O)O,93,85,-1,104,7,101
CC1(C)Cc2c(sc3nc(-c4cccs4)n(N)c(=O)c23)CO1,35*,104,2,84,3,83
CC(C)CNC(=O)COC(=O)c1cncc(Br)c1,106,95,-8,88,-1,104
CCOC(=O)c1c(C)c(C(=O)NCCOC)c(C)n1CC,92,122,0,101,1,99
COC(=O)c1ccccc1NC(=O)c1sc(=S)n(C)c1N,76,19,70*[fluorescence artefact?],91,38,93
CCN1CCN(c2ncc3c(n2)CC(c2ccc(OC)c(OC)c2)CC3=O)CC1 (configuration not stated),19*,102,1,81,10,74
CCn1c(=O)c2cc(S(=O)(=O)NC3CCCCC3)ccc2n(CC)c1=O,93,97,-2,89,-2,105
O=C(O)c1cccc(N2CCCC2)c1,92,103,1,93,-2,106
CC1(C)CN2C(=S)N(c3ccccc3)C(c3ccccc3)N2C1 (configuration not stated),85,118,-6,102,-6,89
CN(C)c1ccc(-c2nn3c(-c4ccncc4)nnc3s2)cc1,32*,107,15,65,13,91
CCCCCc1ccc(CC(=O)Nn2c(C)nc3ccccc3c2=O)cc1,82,96,3,81,-7,94
SMILES,H69AR inhibit,ERa SRC1 pot,ERa coact inh,HUVEC inhibit,ERb coact inh,Fibroblast inh
CCc1ccc(NC(=O)c2cccnc2)cc1,81,108,0,98,-2,94
Cc1ccc2c(C)nc(Nc3nc(CSc4nnnn4-c4ccccc4)cc(=O)[nH]3)nc2c1,35*,100,13,88,7,88
O=C(c1cc(-c2cccnc2)nc2ccc(Br)cc12)N1CCN(c2ncccn2)CC1,5.3*,113,-2,51,-3,80
Cc1cc(=O)c2ccc3ccccc3c2[nH]1,76,78,9,77,6,96
C=CCn1c(SCc2ccc(C#N)cc2)nnc1-c1ccc(C)cc1,79,96,-7,107,-9,107
CSc1nnc2c3cc(C)ccc3n(Cc3ccccc3)c2n1,63,105,68*[fluorescence artefact?],95,54*[fluorescence artefact?],94
CCCC(=O)NC(C)c1nc2ccccc2n1CC (configuration not stated),101,98,82*[fluorescence artefact?],104,-11,105
O=C(COC(=O)C1CCCCC1)Nc1ccc(N2CCCCC2)cc1,38*,85,22,98,4,95
O=C(Nc1cccnc1)c1ccc(COc2cc(Cl)ccc2Cl)o1,37*,88,27,50,25,82
N#Cc1c2n(c3c(=O)n(Cc4ccccc4Cl)cnc13)CCCCC2,82,116,-2,111,-5,106
COc1ccc(NC(=O)Nc2nnc(-c3ccccc3SCc3ccccc3)s2)cc1,48,85,-9,69,-14,95
Cc1cc2nc(C3CCCN(C(=O)NCc4ccccc4)C3)[nH]c2cc1C (configuration not stated),58,106,-3,77,-7,96
CCCN(CCC)CCNC(=O)c1cc2c(=O)n(C)c3ccccc3c2n1C,76,98,-5,83,-5,83
COc1ccc(-c2nc3nc(C)cc(C)n3n2)cc1,86,116,-22,88,-16,90
CCCCCSc1nc2c(cnn2-c2ccccc2)c(=O)[nH]1,27*,283*[fluorescence artefact?],45,81,44,96
c1coc(-c2nc(-c3ccco3)c(-c3ccco3)nc2-c2ccco2)c1,27*,10,87*[fluorescence artefact?],69,85*[fluorescence artefact?],84
O=C(c1cc(-c2ccccc2)nc2ccccc12)N1CCN(c2ccccn2)CC1,58,96,2,86,-7,95
CCN(Cc1ccccc1)S(=O)(=O)c1ccc2oc(C(=O)O)c(C)c2c1,92,102,-41,89,-15,101
COc1cc(C(=O)Oc2cccc(C=O)c2)cc(OC)c1OC,25*,100,-11,73,-9,86
O=C(NCc1cccnc1)C1c2ccccc2C(=O)N1Cc1ccco1 (configuration not stated),98,93,0,91,51*[fluorescence artefact?],98
CCCCCCNC(=O)Cc1nc2nc(C)cc(C)n2n1,.,122,1,100,7,97
CCOC(=O)c1[nH]c(C)c(/C(O)=C2\C(=O)C(=O)N(CCN(C)C)C2c2ccncc2)c1C (configuration not stated),103,97,-22,98,4,97
COc1cc(-c2nc(-c3ccc(NC(=O)c4ccc5c(c4)OCO5)cc3)no2)cc(OC)c1OC,13*,182,6,28*,42,73

# Screening data from PubChem BioAssay.
